According to ChEMBL document CHEMBL4190404, “Synthesis and characterization of amino acid substituted sunitinib analogues for the treatment of AML” (Bioorg Med Chem Lett, 2018):
pIC50: −log10 of the molar value.

Experiments:
[1] = system: Receptor-type tyrosine-protein kinase FLT3 (Homo sapiens), P36888 [UNDEFINED MUTATION]; test: Inhibition of FLT3 ITD mutant (unknown origin) using TAMRA-Src- tide as substrate at 1.25 uM after 1 hr by fluorescence polarization assay relative to control
Method in brief: (§1)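 FLT3-ITD kinase inhibition by fluorescence polarization IMAP assay; each compound tested at 12.5 and 1.25 μM; percent inhibition, average of two parallel measurements.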

[2] = system: Receptor-type tyrosine-protein kinase FLT3 (Homo sapiens), P36888 [UNDEFINED MUTATION]; test: Inhibition of FLT3 ITD mutant (unknown origin) using TAMRA-Src- tide as substrate at 12.5 uM after 1 hr by fluorescence polarization assay relative to control; method in brief: as §1
[3] = system: MV4-11; test: Antiproliferative activity against human MV4-11 cells after 72 hrs by Celltiter-Glo luminescent cell viability assay; format: functional, cell-based; conditions: MV4-11, 72 h
Method in brief: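 MV4-11 leukaemia cells, 72 h proliferation assay, luminescence read-out; IC50 determined from concentration–response.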

Sequence of Receptor-type tyrosine-protein kinase FLT3 (Homo sapiens), P36888 [UNDEFINED MUTATION] (P36888 whole entry, looked up, stated change not applied): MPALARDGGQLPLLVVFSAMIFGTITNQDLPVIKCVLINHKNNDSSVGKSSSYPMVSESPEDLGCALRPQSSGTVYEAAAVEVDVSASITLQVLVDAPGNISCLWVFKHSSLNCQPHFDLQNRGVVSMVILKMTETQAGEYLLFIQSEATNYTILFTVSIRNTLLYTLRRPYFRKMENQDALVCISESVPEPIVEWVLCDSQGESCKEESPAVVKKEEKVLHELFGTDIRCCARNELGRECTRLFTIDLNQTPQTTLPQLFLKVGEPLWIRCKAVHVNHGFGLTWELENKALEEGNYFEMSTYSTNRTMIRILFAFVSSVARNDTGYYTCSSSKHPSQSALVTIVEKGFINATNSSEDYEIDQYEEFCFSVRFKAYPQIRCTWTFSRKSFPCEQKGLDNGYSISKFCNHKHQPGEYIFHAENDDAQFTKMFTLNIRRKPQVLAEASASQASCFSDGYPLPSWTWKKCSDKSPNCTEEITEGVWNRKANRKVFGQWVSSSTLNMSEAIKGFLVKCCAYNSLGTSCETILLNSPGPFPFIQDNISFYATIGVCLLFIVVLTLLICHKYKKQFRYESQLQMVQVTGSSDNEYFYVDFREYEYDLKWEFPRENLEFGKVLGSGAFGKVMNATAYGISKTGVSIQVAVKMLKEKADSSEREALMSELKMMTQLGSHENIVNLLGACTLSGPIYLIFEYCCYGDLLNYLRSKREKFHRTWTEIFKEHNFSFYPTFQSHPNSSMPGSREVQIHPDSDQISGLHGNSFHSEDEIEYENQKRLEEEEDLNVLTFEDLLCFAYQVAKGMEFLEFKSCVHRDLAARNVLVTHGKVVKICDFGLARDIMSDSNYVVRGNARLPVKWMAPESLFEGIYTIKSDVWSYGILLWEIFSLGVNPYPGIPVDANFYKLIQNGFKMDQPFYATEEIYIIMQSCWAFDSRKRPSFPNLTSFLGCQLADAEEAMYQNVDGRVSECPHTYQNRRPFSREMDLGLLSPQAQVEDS

SMILES	inhibition [1]	inhibition [2]	pIC50 [3]
COC(=O)CC[C@@H](NC(=O)c1c(C)[nH]c(/C=C2\C(=O)Nc3ccc(C(=O)N[C@@H](Cc4ccccc4)C(=O)OC)cc32)c1C)C(=O)OC	53.5%	94.8%	4.60
COC(=O)[C@H](Cc1ccccc1)NC(=O)c1c(C)[nH]c(/C=C2\C(=O)Nc3ccc(C(=O)N[C@H](Cc4ccccc4)C(=O)OC)cc32)c1C	29%	70.3%	5.60
COC(=O)[C@H](Cc1ccccc1)NC(=O)c1c(C)[nH]c(/C=C2\C(=O)Nc3ccc(C(=O)N[C@H](Cc4ccccc4)C(=O)O)cc32)c1C	18.6%	94.8%	
COC(=O)CC[C@H](NC(=O)c1c(C)[nH]c(/C=C2\C(=O)Nc3ccc(C(=O)N[C@H](Cc4ccccc4)C(=O)OC)cc32)c1C)C(=O)OC	35.3%	88.4%	5.49
COC(=O)[C@@H](Cc1ccccc1)NC(=O)c1c(C)[nH]c(/C=C2\C(=O)Nc3ccc(C(=O)N[C@H](Cc4ccccc4)C(=O)O)cc32)c1C	66.4%	> 100%	
COC(=O)[C@@H](Cc1ccccc1)NC(=O)c1ccc2c(c1)/C(=C/c1[nH]c(C)c(C(=O)N[C@H](Cc3ccccc3)C(=O)O)c1C)C(=O)N2	28.9%	> 100%	4.71
COC(=O)CC[C@@H](NC(=O)c1ccc2c(c1)/C(=C/c1[nH]c(C)c(C(=O)N[C@@H](Cc3ccccc3)C(=O)OC)c1C)C(=O)N2)C(=O)OC	8.2%	49.6%	4.77
COC(=O)CC[C@H](NC(=O)c1ccc2c(c1)/C(=C/c1[nH]c(C)c(C(=O)N[C@H](CCC(=O)OC)C(=O)OC)c1C)C(=O)N2)C(=O)OC	43.2%	81.9%	
COC(=O)[C@H](Cc1ccccc1)NC(=O)c1ccc2c(c1)/C(=C/c1[nH]c(C)c(C(=O)N[C@H](Cc3ccccc3)C(=O)OC)c1C)C(=O)N2	35.4%	67.7%	5.48
COC(=O)CC[C@H](NC(=O)c1c(C)[nH]c(/C=C2\C(=O)Nc3ccc(C(=O)N[C@H](CCC(=O)OC)C(=O)OC)cc32)c1C)C(=O)OC	80.4%	70.3%	
COC(=O)CC[C@H](NC(=O)c1ccc2c(c1)/C(=C/c1[nH]c(C)c(C(=O)N[C@H](Cc3ccccc3)C(=O)OC)c1C)C(=O)N2)C(=O)OC	31.5%	78%	< 4.52
COC(=O)CC[C@@H](NC(=O)c1ccc2c(c1)/C(=C/c1[nH]c(C)c(C(=O)N[C@H](Cc3ccccc3)C(=O)OC)c1C)C(=O)N2)C(=O)OC	12.1%	32.8%	4.99
COC(=O)[C@@H](Cc1ccccc1)NC(=O)c1ccc2c(c1)/C(=C/c1[nH]c(C)c(C(=O)N[C@H](Cc3ccccc3)C(=O)OC)c1C)C(=O)N2	35.4%	85.8%	5.54
COC(=O)CC[C@@H](NC(=O)c1c(C)[nH]c(/C=C2\C(=O)Nc3ccc(C(=O)OC)cc32)c1C)C(=O)OC	88.3%	93.5%	5.89
COC(=O)CC[C@@H](NC(=O)c1c(C)[nH]c(/C=C2\C(=O)Nc3ccc(C(=O)N[C@H](Cc4ccccc4)C(=O)OC)cc32)c1C)C(=O)OC	37.9%	63.8%	5.80
CCOC(=O)c1c(C)[nH]c(/C=C2\C(=O)Nc3ccc(C(=O)N[C@H](CCC(=O)OC)C(=O)OC)cc32)c1C	3.1%	79.3%	
COC(=O)CC[C@@H](NC(=O)c1c(C)[nH]c(/C=C2\C(=O)Nc3ccc(C(=O)O)cc32)c1C)C(=O)OC	93.5%	> 100%	

The remaining lines, values ahead:

inhibition [1]	inhibition [2]	pIC50 [3]	SMILES
76.8%	> 100%		Cc1[nH]c(/C=C2\C(=O)Nc3ccc(C(=O)N[C@H](Cc4ccccc4)C(=O)O)cc32)c(C)c1C(=O)N[C@H](Cc1ccccc1)C(=O)O
39.2%	> 100%		COC(=O)CC[C@@H](NC(=O)c1c(C)[nH]c(/C=C2\C(=O)Nc3ccc(C(=O)N[C@H](Cc4ccccc4)C(=O)O)cc32)c1C)C(=O)OC
61.3%	92.2%	5.89	CCOC(=O)c1c(C)[nH]c(/C=C2\C(=O)Nc3ccc(C(=O)N[C@H](Cc4ccccc4)C(=O)OC)cc32)c1C
47%	96.2%		CCOC(=O)c1c(C)[nH]c(/C=C2\C(=O)Nc3ccc(C(=O)N[C@H](Cc4ccccc4)C(=O)O)cc32)c1C
67.7%	> 100%		COC(=O)CC[C@@H](NC(=O)c1ccc2c(c1)/C(=C/c1[nH]c(C)c(C(=O)N[C@@H](Cc3ccccc3)C(=O)O)c1C)C(=O)N2)C(=O)OC
93.5%	> 100%		COC(=O)[C@@H](Cc1ccccc1)NC(=O)c1c(C)[nH]c(/C=C2\C(=O)Nc3ccc(C(=O)N[C@@H](Cc4ccccc4)C(=O)O)cc32)c1C
104%	> 100%		Cc1[nH]c(/C=C2\C(=O)Nc3ccc(C(=O)N[C@@H](Cc4ccccc4)C(=O)O)cc32)c(C)c1C(=O)N[C@H](Cc1ccccc1)C(=O)O
89.6%	> 100%	4.74	COC(=O)[C@H](Cc1ccccc1)NC(=O)c1ccc2c(c1)/C(=C/c1[nH]c(C)c(C(=O)N[C@H](Cc3ccccc3)C(=O)O)c1C)C(=O)N2
73%	> 100%		COC(=O)CC[C@@H](NC(=O)c1ccc2c(c1)/C(=C/c1[nH]c(C)c(C(=O)N[C@H](Cc3ccccc3)C(=O)O)c1C)C(=O)N2)C(=O)OC
70.3%	> 100%		COC(=O)CC[C@H](NC(=O)c1ccc2c(c1)/C(=C/c1[nH]c(C)c(C(=O)N[C@H](Cc3ccccc3)C(=O)O)c1C)C(=O)N2)C(=O)OC
90.9%	> 100%		COC(=O)CC[C@@H](NC(=O)c1c(C)[nH]c(/C=C2\C(=O)Nc3ccc(C(=O)N[C@@H](Cc4ccccc4)C(=O)O)cc32)c1C)C(=O)OC
76.7%	27.5%	6.22	COC(=O)[C@@H](Cc1ccccc1)NC(=O)c1ccc2c(c1)/C(=C/c1[nH]c(C)c(C(=O)O)c1C)C(=O)N2
97.4%	> 100%		COC(=O)[C@@H](Cc1ccccc1)NC(=O)c1c(C)[nH]c(/C=C2\C(=O)Nc3ccc(C(=O)O)cc32)c1C
91%	> 100%	5.41	COC(=O)c1ccc2c(c1)/C(=C/c1[nH]c(C)c(C(=O)N[C@H](Cc3ccccc3)C(=O)O)c1C)C(=O)N2
87.1%	> 100%		Cc1[nH]c(/C=C2\C(=O)Nc3ccc(C(=O)N[C@H](Cc4ccccc4)C(=O)O)cc32)c(C)c1C(=O)O
47%	80.6%	6.52	COC(=O)c1ccc2c(c1)/C(=C/c1[nH]c(C)c(C(=O)N[C@H](Cc3ccccc3)C(=O)OC)c1C)C(=O)N2
87%	> 100%		Cc1[nH]c(/C=C2\C(=O)Nc3ccc(C(=O)O)cc32)c(C)c1C(=O)N[C@H](Cc1ccccc1)C(=O)O
